A value given as a limit tells only on which side of the number the result lay.

33 molecules from ChEMBL document CHEMBL2331331 (J Med Chem, 2013) can be followed below.

The subject of one assay is HeLa. The assay is described as follows: Cytotoxicity against human HeLa cells assessed as growth inhibition after 72 hrs by MTT assay. The format is functional, cell-based. In short, it runs like this: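 MTT viability assay with serial inhibitor dilutions for 72 h at 37 °C, then MTT for 2–4 h and OD read at 570 nm. Leukemia lines were seeded at (1–4) × 10⁴ cells/well and lysed with 20% acidified SDS. Adherent lines were seeded at (2–5) × 10³ cells/well, dosed after 24 h and dissolved in DMSO. Triplicate; mean ± SD.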
On the technique in general: Tetrazolium assays rely on reduction of a dye to a coloured formazan, in cell work by metabolically active cells.

Assay [1] has as its target Vascular endothelial growth factor receptor 2 (Danio rerio, UniProt Q5GIT4). Put plainly: Inhibition of VEGFR2 in transgenic zebrafish embryo assessed as inhibition of intersegmental vessels formation measured 33 hrs post fertilization by fluorescence microscopic analysis. In short, it runs like this:
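FLK-1:EGFP transgenic zebrafish embryos, 10 per well, exposed at 28.5 °C from 15 to 31 hpf to compound in fish water at 1.25, 2.5 or 5 μM (diluted from a 10 mmol/L DMSO stock); 0.3% DMSO as vehicle control. Embryos were imaged at 33 hpf, and ISVs above the yolk extension were scored for length. n = 11, mean ± SD, ANOVA.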

Assay [2] concerns the target Receptor-type tyrosine-protein kinase FLT3 (Homo sapiens, UniProt P36888, ITD). Put plainly: Binding affinity to FLT3-ITD mutant (unknown origin).
Assay [3] has as its target Vascular endothelial growth factor receptor 2 (Homo sapiens, UniProt P35968). Put plainly: Inhibition of VEGFR2 (unknown origin).
Assay [4] deals with T1, Receptor-type tyrosine-protein kinase FLT3 (Homo sapiens, UniProt P36888).
T1 sequence (P36888 whole entry): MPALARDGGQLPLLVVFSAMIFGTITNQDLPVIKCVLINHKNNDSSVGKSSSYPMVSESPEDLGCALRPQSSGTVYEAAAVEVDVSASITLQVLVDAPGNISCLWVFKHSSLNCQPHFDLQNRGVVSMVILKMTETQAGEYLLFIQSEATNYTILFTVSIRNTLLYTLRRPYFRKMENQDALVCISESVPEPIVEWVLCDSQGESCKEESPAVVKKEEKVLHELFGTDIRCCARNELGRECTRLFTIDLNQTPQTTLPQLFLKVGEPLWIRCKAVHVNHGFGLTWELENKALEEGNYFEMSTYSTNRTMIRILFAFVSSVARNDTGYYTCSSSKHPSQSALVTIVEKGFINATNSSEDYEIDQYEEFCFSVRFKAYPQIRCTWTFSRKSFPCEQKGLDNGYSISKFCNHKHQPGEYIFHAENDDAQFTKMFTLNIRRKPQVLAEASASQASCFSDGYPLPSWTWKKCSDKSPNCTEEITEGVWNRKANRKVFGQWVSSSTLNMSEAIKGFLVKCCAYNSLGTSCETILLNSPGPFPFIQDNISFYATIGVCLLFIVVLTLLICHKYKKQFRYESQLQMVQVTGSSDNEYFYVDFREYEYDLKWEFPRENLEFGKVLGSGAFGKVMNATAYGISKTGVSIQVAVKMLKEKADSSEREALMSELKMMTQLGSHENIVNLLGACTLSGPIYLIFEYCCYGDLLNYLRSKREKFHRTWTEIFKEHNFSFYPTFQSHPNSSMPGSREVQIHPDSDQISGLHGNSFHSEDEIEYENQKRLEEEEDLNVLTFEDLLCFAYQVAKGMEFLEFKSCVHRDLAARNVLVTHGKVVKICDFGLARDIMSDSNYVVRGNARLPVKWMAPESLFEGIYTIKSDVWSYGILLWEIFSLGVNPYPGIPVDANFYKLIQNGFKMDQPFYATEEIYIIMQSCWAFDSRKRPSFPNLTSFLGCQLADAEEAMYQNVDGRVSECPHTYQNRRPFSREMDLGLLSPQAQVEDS
The assay is described as follows: Inhibition of FLT3 (unknown origin).

Vascular endothelial growth factor receptor 2 (Danio rerio, UniProt Q5GIT4), sequence (Q5GIT4 whole entry): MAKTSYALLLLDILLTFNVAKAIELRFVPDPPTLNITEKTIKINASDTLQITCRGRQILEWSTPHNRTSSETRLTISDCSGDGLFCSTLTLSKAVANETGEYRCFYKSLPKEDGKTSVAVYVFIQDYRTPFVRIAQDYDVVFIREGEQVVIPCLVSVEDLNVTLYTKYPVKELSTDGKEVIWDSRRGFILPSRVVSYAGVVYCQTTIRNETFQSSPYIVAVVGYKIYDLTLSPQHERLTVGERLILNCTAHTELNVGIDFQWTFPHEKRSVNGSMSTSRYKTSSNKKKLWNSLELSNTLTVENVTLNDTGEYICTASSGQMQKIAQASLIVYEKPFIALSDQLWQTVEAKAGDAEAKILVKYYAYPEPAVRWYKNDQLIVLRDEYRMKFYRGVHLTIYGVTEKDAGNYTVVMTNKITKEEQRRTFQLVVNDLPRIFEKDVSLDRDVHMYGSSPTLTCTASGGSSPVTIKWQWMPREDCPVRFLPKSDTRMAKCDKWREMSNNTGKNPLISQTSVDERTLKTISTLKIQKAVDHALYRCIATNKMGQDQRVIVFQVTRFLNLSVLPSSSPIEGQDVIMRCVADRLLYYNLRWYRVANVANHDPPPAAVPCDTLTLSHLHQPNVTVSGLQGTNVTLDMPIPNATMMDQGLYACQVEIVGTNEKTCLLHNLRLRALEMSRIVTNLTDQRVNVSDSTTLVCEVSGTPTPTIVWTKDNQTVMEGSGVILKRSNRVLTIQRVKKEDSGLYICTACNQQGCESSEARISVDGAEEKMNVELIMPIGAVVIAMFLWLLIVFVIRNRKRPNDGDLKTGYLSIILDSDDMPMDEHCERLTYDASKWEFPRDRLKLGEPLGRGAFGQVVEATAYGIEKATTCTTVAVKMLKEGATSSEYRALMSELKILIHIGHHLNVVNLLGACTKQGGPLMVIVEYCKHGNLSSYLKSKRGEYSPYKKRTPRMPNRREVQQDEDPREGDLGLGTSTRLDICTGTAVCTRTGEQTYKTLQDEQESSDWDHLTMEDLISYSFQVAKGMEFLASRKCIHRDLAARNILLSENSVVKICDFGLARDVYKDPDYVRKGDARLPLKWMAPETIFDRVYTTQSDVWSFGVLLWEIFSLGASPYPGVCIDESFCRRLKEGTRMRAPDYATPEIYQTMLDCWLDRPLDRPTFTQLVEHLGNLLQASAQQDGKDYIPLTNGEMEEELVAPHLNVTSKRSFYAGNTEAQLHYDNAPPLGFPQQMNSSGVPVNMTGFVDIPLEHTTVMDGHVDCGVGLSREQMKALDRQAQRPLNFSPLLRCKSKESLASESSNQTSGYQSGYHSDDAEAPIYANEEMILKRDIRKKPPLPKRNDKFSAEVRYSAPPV
Vascular endothelial growth factor receptor 2 (Homo sapiens, UniProt P35968), sequence (P35968 whole entry): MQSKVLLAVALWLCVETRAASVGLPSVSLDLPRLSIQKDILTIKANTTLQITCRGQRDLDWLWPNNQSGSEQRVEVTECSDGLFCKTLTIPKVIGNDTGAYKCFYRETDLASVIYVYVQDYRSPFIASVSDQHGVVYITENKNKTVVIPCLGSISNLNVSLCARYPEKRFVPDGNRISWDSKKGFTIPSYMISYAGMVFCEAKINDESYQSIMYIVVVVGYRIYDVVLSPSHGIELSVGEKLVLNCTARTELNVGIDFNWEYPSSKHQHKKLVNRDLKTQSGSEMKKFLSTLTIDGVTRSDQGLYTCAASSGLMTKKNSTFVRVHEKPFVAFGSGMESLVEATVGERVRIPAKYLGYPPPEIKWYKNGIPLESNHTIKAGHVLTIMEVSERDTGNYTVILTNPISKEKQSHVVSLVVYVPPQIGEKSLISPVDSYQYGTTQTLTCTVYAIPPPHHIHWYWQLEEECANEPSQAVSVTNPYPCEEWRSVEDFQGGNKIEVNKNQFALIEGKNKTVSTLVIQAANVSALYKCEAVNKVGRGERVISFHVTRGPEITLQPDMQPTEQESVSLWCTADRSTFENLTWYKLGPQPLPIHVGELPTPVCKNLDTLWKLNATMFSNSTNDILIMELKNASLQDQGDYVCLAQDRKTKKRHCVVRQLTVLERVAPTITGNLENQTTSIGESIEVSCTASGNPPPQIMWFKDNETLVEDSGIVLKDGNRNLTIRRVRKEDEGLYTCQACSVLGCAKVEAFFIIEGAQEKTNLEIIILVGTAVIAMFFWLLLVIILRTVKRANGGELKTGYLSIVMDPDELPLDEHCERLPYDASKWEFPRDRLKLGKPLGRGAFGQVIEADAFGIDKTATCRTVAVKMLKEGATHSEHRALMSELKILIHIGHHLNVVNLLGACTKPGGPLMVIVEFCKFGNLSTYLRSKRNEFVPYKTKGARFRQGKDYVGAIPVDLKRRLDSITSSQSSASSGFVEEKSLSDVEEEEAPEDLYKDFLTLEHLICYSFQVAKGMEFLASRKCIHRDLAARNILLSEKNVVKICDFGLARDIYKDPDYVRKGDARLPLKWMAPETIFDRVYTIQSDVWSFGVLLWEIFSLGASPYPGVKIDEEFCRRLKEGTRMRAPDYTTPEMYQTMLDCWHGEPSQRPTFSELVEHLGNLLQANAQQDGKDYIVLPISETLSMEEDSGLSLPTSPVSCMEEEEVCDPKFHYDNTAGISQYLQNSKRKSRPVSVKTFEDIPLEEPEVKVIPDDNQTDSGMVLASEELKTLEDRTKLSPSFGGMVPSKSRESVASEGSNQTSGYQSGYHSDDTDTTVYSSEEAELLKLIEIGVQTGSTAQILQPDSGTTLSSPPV

For the molecule `O=C(Nc1ccccc1)Nc1ccc(Oc2ncnc3n[nH]cc23)cc1`, the IC50 with HeLa was more than 10 µM; in assay [1] it was 20.2 µM.
For `O=C(Nc1ccc(Oc2ncnc3n[nH]cc23)cc1)c1ccc(Br)cc1` the same measures were more than 10 µM and 74.7 µM.
With `Cc1cccc(NC(=O)Nc2ccc(Oc3ncnc4[nH]ncc34)cc2)c1C`, the IC50 was more than 10 µM in the assay with HeLa and 98.8 µM in assay [1].
For `CC(NC(=O)Nc1ccc(Oc2ncnc3n[nH]cc23)cc1)c1ccccc1` (stereo not given), the IC50 in the assay with HeLa was more than 10 µM; in assay [1], more than 98.2 µM.
The matching figures for `Cn1ncc2c(Oc3ccc(NC(=O)Nc4ccc(C(F)(F)F)cc4)cc3)ncnc21`: more than 10 µM and more than 100 µM.
`O=C(Nc1ccc(C(F)(F)F)cc1)Nc1cccc(Oc2ncnc3[nH]ncc23)c1`: the IC50 with HeLa was more than 10 µM; in assay [1], more than 100 µM.
In the case of `O=C(Nc1ccc(Oc2ncnc3[nH]ncc23)cc1)Nc1ccc(N2CCOCC2)cc1`, the IC50 was more than 10 µM with HeLa and more than 100 µM in assay [1].
The matching figures for `O=C(Nc1ccc(Oc2ncnc3[nH]ncc23)cc1)Nc1cccc(F)c1`: more than 10 µM and 16.6 µM.
For the molecule `Cc1cccc(NC(=O)Nc2ccc(Nc3ncnc4n[nH]cc34)cc2)c1C`, the IC50 in the assay on HeLa is more than 10 µM; in assay [1], more than 100 µM.
For `COc1cccc(NC(=O)Nc2ccc(Nc3ncnc4[nH]ncc34)cc2)c1` the same measures were more than 10 µM and more than 100 µM.
For `O=C(Cc1ccc(Br)cc1)Nc1ccc(Oc2ncnc3n[nH]cc23)cc1`, the IC50 was more than 10 µM in the assay with HeLa and 74.7 µM in assay [1].
Regarding `COc1cccc(NC(=O)Nc2ccc(Oc3ncnc4c3cnn4C)cc2)c1`, the results for the IC50 (with HeLa; in assay [1]) were more than 10 µM and more than 100 µM, respectively.
Consider `O=C(Nc1ccc(Br)cc1)Nc1ccc(Oc2ncnc3[nH]ncc23)cc1`, for which the IC50 with HeLa was more than 10 µM; in assay [1], 74.7 µM.
For `CC(NC(=O)Nc1ccc(Nc2ncnc3[nH]ncc23)cc1)c1ccccc1` (stereo not given), the IC50 with HeLa is more than 10 µM; in assay [1] it was more than 100 µM.
With `O=C(Cc1ccc(Br)cc1)Nc1cccc(Oc2ncnc3n[nH]cc23)c1`, the 50% inhibitory concentration (IC50) in the assay with HeLa was more than 10 µM; in assay [1], more than 100 µM.
As to `O=C(NCC1CCCCC1)Nc1ccc(Oc2ncnc3[nH]ncc23)cc1`, the IC50 was more than 10 µM in the assay with HeLa and more than 100 µM in assay [1].
As to `O=C(Nc1ccc(Oc2ncnc3[nH]ncc23)cc1)Nc1ccc(C(F)(F)F)cc1`, binding in assay [2] was put at a Kd of 0.91 µM. Moreover, the IC50 in the assay on HeLa was more than 10 µM; in assay [1], 1.2 µM; in assay [3], 0.038 µM; in assay [4], 0.032 µM.
As to `O=C(Nc1ccc(Br)cc1)Nc1ccc(Nc2ncnc3n[nH]cc23)cc1`, the IC50 with HeLa is more than 10 µM; in assay [1] it was more than 100 µM.
For the molecule `O=C(Nc1ccc(Oc2ncnc3[nH]ncc23)cc1)Nc1cccc(C(F)(F)F)c1`, in assay [2], binding was put at a Kd of 0.0066 µM. The values for the half-inhibitory concentration (IC50) (in the assay on HeLa; in assay [1]) were more than 10 µM and 1.05 µM, respectively.
For `COc1cccc(NC(=O)Nc2ccc(Oc3ncnc4n[nH]cc34)cc2)c1`, the IC50 with HeLa was more than 10 µM; in assay [1], 82 µM.
Take `CC(C)c1cccc(NC(=O)Nc2ccc(Oc3ncnc4n[nH]cc34)cc2)c1`: the IC50 is more than 10 µM in the assay with HeLa and 7.73 µM in assay [1].
The matching figures for `O=C(Nc1ccc(F)cc1)Nc1ccc(Oc2ncnc3[nH]ncc23)cc1`: more than 10 µM and 89.4 µM.
`CNC(=O)c1cc(Oc2ccc(NC(=O)Nc3ccc(Cl)c(C(F)(F)F)c3)cc2)ccn1` [SORAFENIB]: the IC50 worked out at 4.16 µM with HeLa and 2.6 µM in assay [1].
Take `O=C(Nc1cccc(Oc2ncnc3n[nH]cc23)c1)c1ccc(C(F)(F)F)cc1`: the IC50 in the assay on HeLa was more than 10 µM; in assay [1], more than 100 µM.
The matching figures for `O=C(Cc1ccc(C(F)(F)F)cc1)Nc1cccc(Oc2ncnc3[nH]ncc23)c1`: more than 10 µM and more than 100 µM.
For `O=C(Nc1ccc(Oc2ncnc3n[nH]cc23)cc1)Nc1cc(C(F)(F)F)cc(C(F)(F)F)c1`, the concentration for half-maximal inhibition (IC50) was more than 10 µM in the assay with HeLa and 5.18 µM in assay [1].
Consider `O=C(Nc1ccc(Oc2ncnc3n[nH]cc23)cc1)Nc1cccc(OC(F)(F)F)c1`, for which the IC50 is more than 10 µM with HeLa and 17.8 µM in assay [1].
With `O=C(Nc1ccc(Oc2ncnc3n[nH]cc23)cc1)NC1CCCCC1`, the results for the IC50 (in the assay on HeLa; in assay [1]) were more than 10 µM and more than 100 µM, respectively.
Turning to `O=C(Nc1ccc(Br)cc1)Nc1cccc(Oc2ncnc3[nH]ncc23)c1`, the IC50 is more than 10 µM with HeLa and more than 100 µM in assay [1].
In the case of `O=C(Nc1cccc(Oc2ncnc3[nH]ncc23)c1)c1ccc(Br)cc1`, the IC50 in the assay on HeLa is more than 10 µM; in assay [1], more than 100 µM.
The matching figures for `O=C(Nc1ccc(Oc2ncnc3[nH]ncc23)cc1)Nc1ccc(C(F)(F)F)cc1Cl`: more than 10 µM and 8.46 µM.
For `O=C(Nc1ccc(Oc2ncnc3n[nH]cc23)cc1)Nc1cccnc1` the same measures were more than 10 µM and more than 100 µM.
Regarding `O=C(Nc1ccc(Nc2ncnc3[nH]ncc23)cc1)Nc1ccc(C(F)(F)F)cc1`, the 50% inhibitory concentration (IC50) with HeLa was more than 10 µM; in assay [1], more than 100 µM.

In general, IC50 refers to the midpoint of a concentration-inhibition curve. What is called Kd is the free concentration of one partner at which half of the binding sites on the other are occupied at equilibrium, for simple one-to-one binding. High values mean weaker binding, low ones tighter binding.
